Laboratory results from ChEMBL document CHEMBL3621152, “Highly Efficient Synthesis of 1,3-Dihydroxy-2-carboxycarbazole and Its Neuroprotective Effects” (ACS Med Chem Lett, 2015).
One block for each compound: values may come before it. The source made the active and inactive calls. The rule behind the calls is not given here.

Experiments:
MC65 [1] = test: Effect on Abeta42 production in human MC65 cells at 0.1 to 1 uM incubated for 48 hrs under tetracycline removal condition by ELISA method; format: functional, cell-based
Method in brief: (§1)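 MC65 human neuroblastoma cells, which conditionally express APP C-terminal fragment C99 under tetracycline suppression, treated under -TC conditions for 48 h; Aβ40 and Aβ42 measured in the collected medium by ELISA.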

[2] = Antioxidant activity assessed as DPPH radical scavenging activity at 0.3 to 100 uM incubated for 30 mins at 37 degC; format: physicochemical; conditions: 0.5 h
Method in brief: (§2)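 Test compound or trolox incubated with DPPH (50 µM) in MeOH at 37 °C for 30 min at the indicated concentrations; radical scavenging read as absorbance at 517 nm.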

MC65 [3] = test: Neuroprotective activity in human MC65 cells assessed as protection against tetracycline removal-induced toxicity at 10 uM incubated for 72 hrs by MTT method; format: functional, cell-based
Method in brief: (§3)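 Aβ toxicity in MC65 cells (C99 expression induced by tetracycline removal) with compound present at the indicated concentrations under -TC conditions for 72 h; viability read by MTT assay.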

MC65 [4] = test: Neuroprotective activity in human MC65 cells assessed as protection against tetracycline removal-induced toxicity at 0.3 uM incubated for 72 hrs by MTT method; format: functional, cell-based; method in brief: as §3
[5] = molecular target: T1, Amyloid-beta precursor protein (Homo sapiens, UniProt P05067); test: Inhibition of amyloid beta oligomerization in human MC65 cells assessed as small AbetaOs formation at 0.3 uM incubated for 48 hrs under tetracycline removal condition by Western blot method; format: cell-based
Method in brief: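 MC65 cells incubated with compound under -TC conditions for 48 h; culture lysates analyzed by Western blot with 6E10 antibody for Aβ oligomers.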

MC65 [6] = test: Effect on Abeta40 production in human MC65 cells at 0.1 to 1 uM incubated for 48 hrs under tetracycline removal condition by ELISA method; format: functional, cell-based; method in brief: as §1
[7] = molecular target: T1, Amyloid-beta precursor protein; test: Inhibition of amyloid beta (1 to 42) (unknown origin) aggregation incubated for 48 hrs by Thioflavin-T Abeta aggregation assay
Method in brief: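 Aβ42 (10 µM) incubated with compound at the indicated concentrations for 48 h; aggregation measured by thioflavin T assay; curcumin (10 µM) used as positive control.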

MC65 [8] = test: Neuroprotective activity in human MC65 cells assessed as protection against tetracycline removal-induced toxicity UP TO 10 uM incubated for 72 hrs by MTT method; format: functional, cell-based; conditions: in the assay text read “UP TO 100 uM” for “UP TO 10 uM”; method in brief: as §3
[9] = Antioxidant activity assessed as DPPH radical scavenging activity at 0.3 to 10 uM incubated for 30 mins at 37 degC; format: physicochemical; conditions: 0.5 h; method in brief: as §2

T1 sequence (P05067 whole entry): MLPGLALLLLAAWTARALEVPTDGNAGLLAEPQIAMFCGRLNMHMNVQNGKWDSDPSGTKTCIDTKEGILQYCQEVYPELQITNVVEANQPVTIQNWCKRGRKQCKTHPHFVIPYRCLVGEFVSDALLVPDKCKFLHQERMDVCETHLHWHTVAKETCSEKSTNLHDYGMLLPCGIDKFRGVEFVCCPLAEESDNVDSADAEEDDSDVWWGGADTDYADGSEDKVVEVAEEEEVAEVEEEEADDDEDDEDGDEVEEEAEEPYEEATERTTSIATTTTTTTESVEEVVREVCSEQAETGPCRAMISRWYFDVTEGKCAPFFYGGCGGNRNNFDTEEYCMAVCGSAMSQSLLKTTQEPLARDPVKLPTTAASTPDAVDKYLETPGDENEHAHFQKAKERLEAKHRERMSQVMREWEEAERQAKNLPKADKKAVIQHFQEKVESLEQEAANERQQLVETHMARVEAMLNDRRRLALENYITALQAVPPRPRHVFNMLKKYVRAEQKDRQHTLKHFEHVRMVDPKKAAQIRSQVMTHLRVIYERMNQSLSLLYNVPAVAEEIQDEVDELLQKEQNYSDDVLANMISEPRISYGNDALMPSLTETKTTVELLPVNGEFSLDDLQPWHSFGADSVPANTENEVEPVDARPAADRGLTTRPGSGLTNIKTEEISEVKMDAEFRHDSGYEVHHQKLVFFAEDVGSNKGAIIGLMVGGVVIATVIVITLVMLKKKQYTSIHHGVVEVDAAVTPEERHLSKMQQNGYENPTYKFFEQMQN

Activity [2]: Active
inhibition [5]: Active
IC50 [7]: 15 µM
inhibition [7]: Dose-dependent effect
Compound: O=C(O)c1c(O)cc2c([nH]c3ccccc32)c1O
Activity (MC65 [1]): inactive
Activity (MC65 [3]): Active
Activity (MC65 [4]): Active
Activity (MC65 [6]): inactive

Compound: O=C(O)c1c(O)cccc1O
Activity (MC65 [8]): inactive

Activity [9]: Active
Compound: Cc1c(C)c2c(c(C)c1O)CCC(C)(C(=O)O)O2 (stereo not given) [TROLOX]
